The test system of assay [1] is RKO. The assay is described as follows: Growth inhibition of human RKO cells after 48 hrs by MTT assay. The format is functional, cell-based. Summed up:
(§1)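 MTT assay: log-phase cells plated at 5 × 10³/well for 24 h, then exposed to a range of test concentrations for 48 h. MTT (5 mg/mL) added for 4 h, formazan dissolved in DMSO, absorbance read at 570 nm. IC50 is the concentration giving 50% growth inhibition, from dose-response curves; at least three independent experiments, mean ± SE.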

Assay [2] has as its system A549. The assay is described as follows: Induction of mitochondrial membrane disruption in human A549 cells assessed as cells with mitochondrial membrane potential loss at 8 nM after 48 hrs by JC1 staining based flow cytometry (reference value: 0.82%). The format is functional. (A flow cytometer gives signals particle by particle.)
Assay [3] in a line: Antiproliferative activity against HLF after 48 hrs by MTT assay. The class given is cell-based. Particulars: Homo sapiens. Summed up: as §1
On the technique in general: Formazan colour is commonly taken as a measure of viable cells.

The test system of assay [4] is MGC-803. The assay is described as follows: Antiproliferative activity against human MGC803 cells after 48 hrs by MTT assay. The class given is functional, cell-based. Particulars: MGC-803, 48 h. Put shortly:
as §1

The subject of assay [5] is A549. The assay is described as follows: Cell cycle arrest in human A549 cells assessed as accumulation at G2/M phase at 4 nM after 12 hrs by propidium iodide staining based flow cytometry (reference value: 10.13%). The format is functional. Summed up: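 A549 seeded in six-well plates at 3 × 10⁵ cells/well and treated for 12 or 24 h; vehicle 0.01% DMSO. Cells fixed overnight in ice-cold 70% ethanol, treated with RNase A at 37 °C for 30 min, then stained with PI at 4 °C for 30 min. About 10 000 events acquired by flow cytometry at 488 nm; three experiments.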

Assay [6] has as its system A549. The assay is described as follows: Induction of apoptosis in human A549 cells assessed as live cells at 2 nM after 48 hrs by Annexin V-FITC/propidium iodide staining based flow cytometry (reference value: 98.49%). The class given is functional.
For assay [7], the system named is A549. The assay is described as follows: Induction of apoptosis in human A549 cells assessed as early apoptotic cells at 2 nM after 48 hrs by Annexin V-FITC/propidium iodide staining based flow cytometry (reference value: 1.48%). The format is functional.
Assay [8] is described as follows: Selectivity index, ratio of IC50 for human LO2 cells to IC50 for human A549 cells. The class given is functional. Put shortly: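 MTT assay in normal cells and A549: seeding at 5 × 10³ cells/well for 24 h, 48 h compound exposure, then 5 mg/mL MTT for 4 h, DMSO solubilisation and absorbance at 570 nm. IC50 values came from dose–response curves of at least three independent experiments. Selectivity ratio = IC50 in normal cells / IC50 in A549.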

Assay [9] has as its system A549. The assay is described as follows: Induction of apoptosis in human A549 cells assessed as late apoptotic cells at 4 nM after 24 hrs by Annexin V-FITC/propidium iodide staining based flow cytometry (reference value: 0.08%). The class given is functional.
Assay [10] relates to A549. The assay is described as follows: Induction of mitochondrial membrane disruption in human A549 cells assessed as cells with intact mitochondrial membrane at 8 nM after 48 hrs by JC1 staining based flow cytometry (reference value: 99.13%). The class given is functional.
The subject of assay [11] is A549. In words: Induction of mitochondrial membrane disruption in human A549 cells assessed as cells with intact mitochondrial membrane at 2 nM after 48 hrs by JC1 staining based flow cytometry (reference value: 99.13%). The format is functional.

SMILES strings stand for the structures. pIC50: −log10 of the molar value.

As for `C[Se]c1ccc(N(C)c2nc(C)nc3ccccc23)cc1`, the negative-log IC50 (pIC50) in [1] was 8.40; in assay [3], 7.70; in assay [4], 8.15. The Activity came out at 63.13% in assay [2]; 67.1% in assay [5]; 49.81% in assay [6]; 26.51% in [7]; 6.35% in assay [9]; 36.52% in assay [10]. For the same compound, the Activity in assay [11] was found to be 83.86%. In addition, in [8], the “Ratio IC50” value stood at 9.5.

The pIC50 is the negative decadic logarithm of the IC50, by convention in mol/L.

(Values after ChEMBL document CHEMBL4020840, “Synthesis and Biological Evaluation of Selenium-Containing 4-Anilinoquinazoline Derivatives as Novel Antimitotic Agents” (J Med Chem, 2018).)
